Hits are enriched below; roughly 2.6% of the tested compounds scored in any of these assays.
HIV Env fusion = blocks HIV Env-driven cell-cell fusion; HeLa-JRFL Env/CEM21 cell fusion, luciferase; inhibition, % at 12.3 µM; 360,000 compounds, 1.1% hits; AID 651610;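 active means mean replicate inhibition score of at least 50 and every replicate individually at or above 50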
rRNA inh HTS = inhibitors of bacterial rRNA selective over humanized ribosomes; GFP signal change (wild-type ribosome), % (test concentration not listed); 350,000 compounds, 1.6% hits; E. coli WT GFP vs humanized-ribosome RFP mutants, fluorescence, 24 h; stronger effect = lower value; DMSO median 0, no signal -100; AID 720706;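 active means significant combined selectivity score with lowered wild-type GFP, culture density cut under 30%, mutant RFP and density less affected; inactive means any of these conditions unmet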
miR122 inh = miR-122 inhibition in Huh7 cells; 340,000 compounds, 0.3% hits; Huh7 miR-122 Renilla luciferase sensor, 48 h; neutral wells = 0, positive control = 100; AID 602342; activation (reporter increase), % at 12.5 µM;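 active means mean replicate activation score at least 90 and every replicate individually at or above 90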;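 further: higher luciferase means less miR-122 activity so hits act as miR-122 inhibitors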
FN deposit inh = fibronectin deposition inhibition; AID 743247; inhibition, % at 12.6 µM; 350,000 compounds, 0.086% hits; AH1F fibroblasts, Alexa488-fibronectin deposition fluorescence, overnight;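 active means mean inhibition across replicates of 30% or more, regardless of how many single replicates reach that level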
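test system = AH1F fibroblasts assembling fluorescent fibronectin matrix | quantity = 10000 AH1F cells per well | buffer or medium = DMEM plus 2% serum, read in PBS | doses = single dose, pinned | incubation = 1 h cell attachment, overnight exposure to compound and label | detection = fluorescence at 485 nm excitation, 525 nm emission | read-out basis = inhibition from reduced deposited-fibronectin fluorescence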
Vif imaging = blocks HIV Vif function. HEK293T cells, Vif self-association by quenched fluorescence, imaging, 24 h. inhibition, % at 7.49 µM. 340,000 compounds, 0.35% hits. AID 602346; in the data active means inhibition above about 50%, passing the limit was not always enough
S100A4 inh HTS = inhibitors of human S100A4 binding to myosin IIA peptide | P26447 | S100A4/TAMRA-MyoIIA peptide fluorescence polarization | inhibition, % at 10.7 µM | 360,000 compounds, 0.14% hits | AID 652163;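 active means mean inhibition of at least 70% across replicates, with every replicate also reaching that level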
Target sequence (P26447 whole entry, looked up): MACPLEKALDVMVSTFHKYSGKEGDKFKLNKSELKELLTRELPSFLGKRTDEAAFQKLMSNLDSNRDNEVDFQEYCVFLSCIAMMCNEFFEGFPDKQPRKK
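assay system = human S100A4 monomer with TAMRA-labelled myosin IIA peptide | also added = labelled myosin peptide probe, 5 nM | incubation = 5 min between mix addition and reading | control set = DMSO and TFP controls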
Hits are given with their value; – = inactive; · = not tested or not shown; [ ] = remark or other dose.

SMILES	HIV Env fusion	rRNA inh HTS	miR122 inh	FN deposit inh	Vif imaging	S100A4 inh HTS
C[C@@H](C(=O)Nc1ccc2ccccc2c1)[C@H]1C[C@]1(C)[C@H](NC(=O)c1cccnc1)c1ccccc1	68	–	·	–	·	–
CC1(C)Cc2c(ccc3ccccc23)C2=C(C(=O)N3CCCC3)C(=O)C(=O)N21	–	-26	·	·	–	–
COc1cc(SC)ccc1C(=O)Nc1nccs1	–	-25	–	–	–	–
CCCC(=O)Nc1ccc2c(c1)C(=O)N(C)[C@H]1CC[C@@H](CC(=O)NCc3ccccc3F)O[C@H]1CO2	–	–	–	–	·	·
COC(=O)N/N=C/c1ccc(OS(=O)(=O)c2ccc(C)cc2)c(OC)c1	–	-28	·	–	–	–
CC(C)CC#Cc1ccc([C@H]2[C@H]3CN(C(=O)Cc4cccnc4)CC(=O)N3[C@H]2CO)cc1	·	–	·	·	·	107
CCc1nc2ccccc2c(C(=O)OCC(=O)N2CC(C)OC(C)C2)c1C (stereo not given)	64	–	–	–	–	–
COc1ccc(NC(=O)Nc2ccc3c(c2)CC(=O)N([C@@H](C)CO)C[C@@H](C)[C@@H](CN(C)S(C)(=O)=O)O3)cc1	–	–	–	·	·	–
COc1ccccc1NS(=O)(=O)c1cc(NC(=O)CCC(=O)c2cccs2)ccc1Cl	·	–	107.7	–	–	–
COc1ccc(OCc2cccc(C(=O)O)c2)cc1	·	·	–	·	–	·
C[C@@H]1CCCCO[C@H](CN(C)Cc2ccc(C(F)(F)F)cc2)[C@H](C)CN([C@H](C)CO)C(=O)c2cc(NC(=O)c3ccccc3)ccc2O1	90[16.7 µM]	–	–	·	·	–
COc1ccc(C(=O)NC(=S)N2CCCCC2)cc1	–	·	–	–	–	·
CC(NCc1ccccc1Cl)C(=O)Nc1ccc(C#N)cc1 (stereo not given)	–	-29	–	–	–	–
NC(=O)Cn1cc(/C=N\NS(=O)(=O)c2ccc(F)cc2)c2ccccc21	–	–	135.3	–	–	–
CC1(C)CC(=O)C2=C(C1)N(c1ccc(F)cc1)C(=O)CC2c1ccsc1 (stereo not given)	–	–	–	–	–	–
COc1cc(C2c3cc4c(cc3OC(NNC(N)=O)C2C)OCO4)cc(OC)c1OC (stereo not given)	–	–	–	–	–	–
C[C@@H]1CN([C@H](C)CO)C(=O)CCCn2nncc2CO[C@H]1CN(C)C(=O)Nc1ccc(C(F)(F)F)cc1	–	–	–	–	·	–
O=C1[C@@H]2[C@H](C(=O)N1c1ccccc1)[C@@]13COC[C@H](c4ccccc4)N1C(=O)[C@]2(C(=O)NCc1ccccc1)O3	–	·	·	·	·	–
Clc1ccc(-c2nc3c4ccccc4ccn3c2Cc2ccsc2)cc1	65	–	·	–	·	–
CC(C)C[C@H](NC(=O)N1CCn2c1nc1ccccc12)C(=O)N1CCCCC1	–	–	–	–	–	–
CCC(=O)N1CCN(c2cc(C)ccc2C)CC1	–	·	–	–	50.4	·
CC(=O)c1ccc(Nc2nc(=O)c3cccnc3s2)cc1	·	·	–	·	–	·
COc1cc(C2c3cc4c(cc3OC(NNC(N)=S)C2C)OCO4)cc(OC)c1OC (stereo not given)	–	–	–	·	56.0	–
Cc1ccc(S(=O)(=O)NCc2ccncc2)c(C)c1C	55	–	–	–	–	–
COc1ccccc1S(=O)(=O)Cc1ccc(C(=O)N2CCN(c3cccc(Cl)c3)CC2)o1	98	·	–	–	–	·
SMILES	HIV Env fusion	rRNA inh HTS	miR122 inh	FN deposit inh	Vif imaging	S100A4 inh HTS
CN1c2ccc(-c3cccc(F)c3)cc2[C@H]2[C@H](CCN2C(=O)c2ccccc2F)[C@H]1CO	·	–	107[16.7 µM]	–	·	89
C[C@H]1CCCCO[C@@H](CN(C)C(=O)Nc2ccccc2)[C@@H](C)CN([C@@H](C)CO)C(=O)c2cc(NS(=O)(=O)c3cn(C)cn3)ccc2O1	–	–	–	–	·	–
C[C@@H]1CCCCO[C@H](CN(C)S(C)(=O)=O)[C@H](C)CN([C@@H](C)CO)C(=O)c2cc(NS(=O)(=O)c3ccc(F)cc3)ccc2O1	–	–	–	·	·	–
CN(C)C(=O)C[C@H]1C=C[C@H](NC(=O)C2CCOCC2)[C@H](CO)O1	·	–	·	–	·	–
O=C(O)c1cccc(Nc2ccnc(Nc3cccc(C(=O)O)c3)n2)c1	59.1	–	–	–	139.7	–
CNC(=O)C[C@H]1CC[C@@H]2[C@@H](COc3ccc(NC(=O)NCc4ccccc4)cc3C(=O)N2C)O1	–	–	–	–	·	·
CN1C(=O)c2cc(NC(=O)c3ccc(F)cc3)ccc2OC[C@H]2O[C@@H](CC(=O)NC3CCC3)CC[C@H]21	–	–	–	–	·	–
CC1=C(C(=O)OCc2ccccc2)C(c2ccc(C#N)cc2)NC(=O)N1CCCC(=O)O (stereo not given)	–	-16.7	–	–	–	–
Cc1ccc(S(=O)(=O)N(C)C[C@@H]2OCc3ccccc3-c3ccccc3C(=O)N([C@H](C)CO)C[C@H]2C)cc1	·	–	·	–	·	–
CC(C)NC(=O)N(C)C[C@H]1Oc2c(cccc2[N+](=O)[O-])C(=O)N(C)C[C@@H]1C	·	–	·	–	·	·
COc1ccc(NC(=O)Nc2cccc3c2O[C@H](CN(C)S(=O)(=O)c2ccc(Cl)cc2)[C@H](C)CN([C@@H](C)CO)C3=O)cc1	–	-23.0	–	·	·	–
CSc1nnc(CCCCCNC(=O)OC(C)(C)C)o1	–	–	–	–	–	–
O=C(C[C@@H]1CC[C@H]2[C@@H](COC[C@@H](O)CN2C(=O)C2CCCC2)O1)NCc1ccncc1	·	–	138[16.7 µM]	–	·	–
CO[C@@H]1CN(C)C(=O)c2ccc(NC(=O)C3CC3)cc2OC[C@H](C)N(C(=O)Cc2ccccn2)C[C@H]1C	·	–	·	–	·	–
COc1cc(SC)ccc1C(=O)Nc1ccc2c(c1)OCCO2	·	-25	–	·	–	–
CCCC(=O)Nc1ccc2c(c1)C(=O)N(C)C[C@@H](OC)[C@H](C)CN(C(=O)c1ccncc1)[C@H](C)CO2	–	–	·	–	·	–
COc1cc(NS(=O)(=O)c2ccc(NC(=O)c3ccco3)cc2)nc(OC)n1	–	·	–	–	–	·
O=C(N/N=C/c1ccccc1O)C1SCCCS1	–	-14	·	–	–	–
Cc1ccc(C)c(C(=O)COC(=O)c2ccc(C)c(S(=O)(=O)N3CCOCC3)c2)c1	·	–	–	–	59	–
CS(=O)(=O)N(Cc1ccc(Cl)cc1)c1ccc(C(=O)Nc2cccnc2)cc1	60	·	–	·	–	·
C=CCC[C@H](Cc1ccc(F)cc1)C(=O)OC[C@@H](NC(=O)[C@H](CC=C)CC(=O)NCCO)C(C)(C)C	90	–	–	–	–	–
CCCN(CCC)C(=O)c1cc(-c2ccc3c(c2)OCO3)nc2ccccc12	·	·	–	·	–	·
O=C(Oc1ccc2c(c1)OCO2)c1cc2c(s1)CCC2	75.4	·	–	–	–	·
CC(=O)c1cnn(-c2c(Cl)cc(Cl)cc2Cl)c1C	–	-22.4	–	–	–	–
Cc1ccc(C(=O)N/C(=C\c2cccs2)C(=O)NC2CCCCC2)cc1	·	-25.4	–	·	–	–
